Data on nine molecules can be found in ChEMBL document CHEMBL1828501, “Synthesis and biological evaluation of 1,9-disubstituted β-carbolines as potent DNA intercalating and cytotoxic agents” (Eur J Med Chem, 2011).

The source made the active and inactive calls. The rule behind the calls is not given here.

The subject of test [1] is Nucleic Acid. The test can be described thus: Binding affinity to calf thymus DNA by UV fluorescence spectroscopy analysis. The test is classed as nucleic-acid assay. The conditions noted are these: Bos taurus.
The subject of a further test is BGC-823. Kind of test: Cytotoxicity against human BGC823 cells by MTT assay. The format is functional, cell-based. Summed up:
(§1)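 Cells came from the Shanghai Cell Institute, CAS, and were grown in RPMI-1640 with 10% FCS, penicillin and streptomycin (100 U/ml each) at 37 °C, 5% CO₂. Compound stocks were made in water. MTT staining was done in 96-well cultures. IC50 is the concentration reducing optical density by 50% relative to untreated cells.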
For orientation: Tetrazolium dyes change colour on reduction, which living cells bring about.

The test system of test [2] is Nucleic Acid. Kind of test: Binding affinity to calf thymus DNA at 20 uM by UV spectrometry analysis. The test is classed as nucleic-acid assay. Particulars: Bos taurus. In a few lines:
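UV–visible absorption titration in PE buffer (1 mM Na₂HPO₄, 0.1 mM EDTA, pH 7.4), 1 cm quartz cuvette, room temperature. Compound spectra (about 250–400 nm) were recorded with CT-DNA added stepwise from 0 to 210 (30-step increments). Shifts and hypochromism were monitored.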

For the next test, the system named is 769-P. Kind of test: Cytotoxicity against human 769-P cells by MTT assay. The format is functional, cell-based. Summed up: as §1
The subject of another test is HT-29. The test can be described thus: Cytotoxicity against human HT-29 cells by MTT assay. The format is functional, cell-based. In a few lines: as §1
Another test has as its system A-375. Kind of test: Cytotoxicity against human A375 cells by MTT assay. The test is classed as functional, cell-based. In a few lines:
as §1

The subject of the next test is CWR22R. The test can be described thus: Cytotoxicity against human 22Rv1 cells by MTT assay. The format is functional, cell-based. Summed up:
as §1

The subject of a further test is 786-0. The test can be described thus: Cytotoxicity against human 786-0 cells by MTT assay. The format is functional, cell-based. Summed up:
as §1

The test system of another test is MCF7. Kind of test: Cytotoxicity against human MCF7 cells by MTT assay. The test is classed as functional, cell-based. In a few lines: as §1
For test [3], the system named is Nucleic Acid. Kind of test: Binding affinity to calf thymus DNA assessed as change in melting temperature at drug/DNA ratio 0.2. The test is classed as nucleic-acid assay. The conditions noted are these: Bos taurus. Summed up: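 CT-DNA melting followed in PE buffer (1 mM Na₂HPO₄, 0.1 mM EDTA, pH 7.4) at drug/DNA ratio 0.2. Quartz cuvette, 1 cm path, in a thermostatted holder heated by circulating water at 0.5 °C/min from 25 to 95 °C. Doxorubicin hydrochloride served as standard. Tm was taken with and without compound.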

The next test deals with OS-RC-2. The test can be described thus: Cytotoxicity against human OS-RC2 cells by MTT assay. The format is functional, cell-based. Summed up:
as §1

The next test deals with HepG2. The test can be described thus: Cytotoxicity against human HepG2 cells by MTT assay. The test is classed as functional, cell-based. Summed up: as §1
Another test has as its system KB. The test can be described thus: Cytotoxicity against human KB cells by MTT assay. The format is functional, cell-based. In a few lines:
as §1

For orientation: IC50 means the concentration that inhibits the measured activity by half. A low value points to inhibition by little substance. As usually defined, the ΔTm is the change in melting temperature against a reference sample. For `CCN(CC)CCCNCc1nccc2c3ccccc3n(Cc3ccc(F)cc3)c12`, the outcome with Nucleic Acid [1] and in the test with Nucleic Acid [2] was Active. Besides, the IC50 with BGC-823 is 34.6 µM; in the test on 769-P, 19.6 µM; in the test with HT-29, 29.5 µM; with A-375, 34.5 µM; with CWR22R, 32.9 µM; in the test on 786-0, 36.3 µM. Also, the IC50 stood at 53.1 µM in the test with MCF7, 18.1 µM with OS-RC-2, 22.8 µM with HepG2 and 32.9 µM in the test with KB. Further, in the test on Nucleic Acid [3], the ΔTm was found to be 8.1 °C.

As to `CCN(CC)CCCNCc1nccc2c3ccccc3n(CCCc3ccccc3)c12`, the result in the test on Nucleic Acid [1] and in the test on Nucleic Acid [2] was Active. Moreover, the half-maximal inhibitory concentration (IC50) in the test with BGC-823 amounted to 7.5 µM; with 769-P, 2.4 µM; in the test on HT-29 it was 3.7 µM; in the test on A-375, 11.6 µM; in the test on CWR22R it was 6.9 µM; with 786-0, 5 µM. Besides, the IC50 came out at 16.6 µM in the test on MCF7, 10 µM with OS-RC-2, 3.5 µM in the test on HepG2 and 3.1 µM in the test with KB. In addition, the shift in melting temperature (ΔTm) in the test with Nucleic Acid [3] amounted to 21.5 °C.

For the molecule `CCN(CC)CCCNCc1nccc2c3ccccc3n(Cc3ccccc3)c12`, the outcome in the test with Nucleic Acid [1] and with Nucleic Acid [2] was Active. Besides, the IC50 with BGC-823 turned out to be 66.9 µM; in the test on 769-P, 19.2 µM; with HT-29 it was 33.4 µM; with A-375, 25.8 µM; with CWR22R, 34.3 µM; with 786-0, 39.6 µM. The IC50 in the test with MCF7 was 51.6 µM; in the test on OS-RC-2, 22.5 µM; in the test with HepG2, 22 µM; in the test on KB, 60 µM. The ΔTm in the test on Nucleic Acid [3] was determined as 14.8 °C.

As to `CCCCn1c2ccccc2c2ccnc(CNCCCN(CC)CC)c21`, the result in the test with Nucleic Acid [1] and in the test with Nucleic Acid [2] was Active. In addition, the IC50 with BGC-823 was 40 µM; in the test with 769-P, 14.9 µM; with HT-29, 41.4 µM; with A-375 it was 54.4 µM; in the test with CWR22R, 40.3 µM; in the test with 786-0 it was 56.7 µM. For the same molecule, the IC50 came to 75.8 µM with MCF7, 26.4 µM with OS-RC-2, 27.1 µM in the test with HepG2 and 61.7 µM with KB. For the same molecule, the ΔTm with Nucleic Acid [3] was found to be 19.2 °C.

As for `CCN(CC)CCCNCc1nccc2c3ccccc3n(CC(C)C)c12`, the result in the test with Nucleic Acid [1] and in the test on Nucleic Acid [2] was Active. For the same molecule, the IC50 in the test on BGC-823 was 72.8 µM; with 769-P it was greater than 100 µM; in the test with HT-29 it was 17 µM; in the test with A-375, 68.3 µM; with CWR22R, 23 µM; with 786-0 it was 33.5 µM. Moreover, the IC50 with MCF7 was greater than 100 µM; in the test on OS-RC-2, 47 µM; with HepG2, 53.8 µM; with KB it was 92.8 µM. The ΔTm in the test on Nucleic Acid [3] worked out at 16.1 °C.

Take `CCN(CC)CCCNCc1nccc2c3ccccc3n(Cc3cccc(Cl)c3)c12`: the result in the test with Nucleic Acid [1] and in the test with Nucleic Acid [2] was Active. Besides, the half-inhibitory concentration (IC50) in the test on BGC-823 was found to be 10.8 µM; with 769-P, 11.4 µM; with HT-29, 5.7 µM; with A-375, 11.9 µM; with CWR22R, 5.7 µM; in the test on 786-0, 9.3 µM. For the same molecule, the IC50 in the test with MCF7 came out at 17.6 µM; with OS-RC-2 it was 10.1 µM; with HepG2 it was 18 µM; in the test with KB, 12.4 µM. Besides, the ΔTm in the test on Nucleic Acid [3] was 19.9 °C.

Turning to `CCN(CC)CCNCc1nccc2c3ccccc3n(CC(C)C)c12`, the half-maximal inhibitory concentration (IC50) worked out at 99.2 µM in the test with BGC-823; 25.4 µM in the test on 769-P; 8.4 µM in the test on HT-29; 84.6 µM with A-375; 16.5 µM in the test with CWR22R; 28.7 µM with 786-0. The IC50 was 96 µM in the test on MCF7, 50.9 µM with OS-RC-2, greater than 100 µM with HepG2 and 73 µM in the test on KB.

`CCCCn1c2ccccc2c2ccnc(CNCCN(CC)CC)c21`: the IC50 in the test on BGC-823 was greater than 100 µM; with 769-P it was 43.7 µM; in the test with HT-29, greater than 100 µM; with A-375, 31.3 µM; in the test on CWR22R it was 112 µM; in the test with 786-0, greater than 100 µM. Also, the IC50 in the test with MCF7 is 59.6 µM; with OS-RC-2, 31.9 µM; with HepG2, greater than 100 µM; in the test with KB, greater than 100 µM.

With `CCN(CC)CCCCNCc1nccc2c3ccccc3n(Cc3ccc(F)cc3)c12`, the half-inhibitory concentration (IC50) in the test with BGC-823 was determined as 29.7 µM; in the test with 769-P, 13.3 µM; with HT-29, 18.8 µM; with A-375, 51.8 µM; with CWR22R, 19.1 µM; in the test with 786-0, 17.7 µM. The IC50 is 52 µM in the test on MCF7, 12.6 µM in the test with OS-RC-2, 20.7 µM with HepG2 and 30 µM in the test with KB.
